Measurements: the M2OR odorant receptor database

Columns and labels:
Details in all cases: stereoisomer not certain
OR3A3 T48I L132F = test system: T1, OR3A3 T48I L132F
T1 sequence (whole entry): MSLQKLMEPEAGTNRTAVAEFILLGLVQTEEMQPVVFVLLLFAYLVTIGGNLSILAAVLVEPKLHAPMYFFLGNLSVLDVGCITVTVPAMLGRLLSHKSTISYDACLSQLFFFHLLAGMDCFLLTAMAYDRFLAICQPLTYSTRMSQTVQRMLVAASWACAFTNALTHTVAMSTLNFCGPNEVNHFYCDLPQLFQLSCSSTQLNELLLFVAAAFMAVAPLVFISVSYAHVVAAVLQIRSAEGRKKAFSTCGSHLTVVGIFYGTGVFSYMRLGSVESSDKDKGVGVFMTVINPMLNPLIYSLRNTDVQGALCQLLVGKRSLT
How it was run: (§1)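 Each receptor–molecule pair is labelled responsive or non-responsive (inactive) according to whether the original authors judged the measured signal statistically different from baseline. The data were taken from the main text and supplementary material of published papers and checked for typos and inconsistencies. Assay methods differed by source, with transient luciferase assays in mammalian cell lines being common.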

OR4A15 (Homo sapiens) = OR4A15 (Homo sapiens) (UniProt Q8NGL6)
Sequence of OR4A15 (Homo sapiens) (Q8NGL6 whole entry): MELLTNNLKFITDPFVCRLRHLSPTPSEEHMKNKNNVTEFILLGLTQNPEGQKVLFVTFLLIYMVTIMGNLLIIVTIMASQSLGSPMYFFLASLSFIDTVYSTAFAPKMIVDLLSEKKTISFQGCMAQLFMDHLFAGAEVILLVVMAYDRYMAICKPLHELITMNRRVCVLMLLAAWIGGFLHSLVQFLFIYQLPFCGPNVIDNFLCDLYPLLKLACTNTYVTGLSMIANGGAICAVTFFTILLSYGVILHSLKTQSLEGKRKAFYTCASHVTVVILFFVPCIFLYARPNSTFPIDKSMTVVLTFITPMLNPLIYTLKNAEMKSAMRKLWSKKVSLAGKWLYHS
How it was run: as §1

OR4A16 (Homo sapiens) = molecular target: T2, OR4A16 (Homo sapiens) (UniProt Q8NH70)
T2 sequence (whole entry): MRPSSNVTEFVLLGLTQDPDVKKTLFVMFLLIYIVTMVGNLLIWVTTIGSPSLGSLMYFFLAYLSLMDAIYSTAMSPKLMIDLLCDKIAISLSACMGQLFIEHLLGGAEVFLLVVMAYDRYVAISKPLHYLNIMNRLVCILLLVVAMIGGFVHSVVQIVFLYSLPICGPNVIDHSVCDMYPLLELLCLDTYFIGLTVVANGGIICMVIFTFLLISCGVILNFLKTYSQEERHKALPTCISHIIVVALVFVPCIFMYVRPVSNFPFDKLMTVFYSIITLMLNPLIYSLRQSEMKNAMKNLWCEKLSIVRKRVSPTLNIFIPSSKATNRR
How it was run: as §1

OR4A47 (Homo sapiens) = molecular target: T3, OR4A47 (Homo sapiens) (UniProt Q6IF82)
T3 sequence (whole entry): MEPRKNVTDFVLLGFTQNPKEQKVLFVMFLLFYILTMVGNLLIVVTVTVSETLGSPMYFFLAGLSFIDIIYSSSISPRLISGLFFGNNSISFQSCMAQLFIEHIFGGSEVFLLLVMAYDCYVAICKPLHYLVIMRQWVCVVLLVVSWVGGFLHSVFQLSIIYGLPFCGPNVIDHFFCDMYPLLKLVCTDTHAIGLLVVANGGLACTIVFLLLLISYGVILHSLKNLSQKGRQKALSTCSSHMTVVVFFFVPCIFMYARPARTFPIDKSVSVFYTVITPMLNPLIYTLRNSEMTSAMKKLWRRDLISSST
How it was run: as §1

OR4A5 (Homo sapiens) = molecular target: T4, OR4A5 (Homo sapiens) (UniProt Q8NH83)
T4 sequence (whole entry): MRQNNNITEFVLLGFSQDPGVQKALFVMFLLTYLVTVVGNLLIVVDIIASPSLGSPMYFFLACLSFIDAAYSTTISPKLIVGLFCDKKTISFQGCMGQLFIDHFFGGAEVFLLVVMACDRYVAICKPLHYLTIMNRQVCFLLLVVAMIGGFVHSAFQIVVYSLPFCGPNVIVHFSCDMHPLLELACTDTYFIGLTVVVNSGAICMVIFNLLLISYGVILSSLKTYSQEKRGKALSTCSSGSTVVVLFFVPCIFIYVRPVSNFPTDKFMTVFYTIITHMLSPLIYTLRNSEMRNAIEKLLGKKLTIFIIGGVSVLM
How it was run: as §1

OR4B1 (Homo sapiens) = molecular target: T5, OR4B1 (Homo sapiens) (UniProt Q8NGF8)
T5 sequence (whole entry): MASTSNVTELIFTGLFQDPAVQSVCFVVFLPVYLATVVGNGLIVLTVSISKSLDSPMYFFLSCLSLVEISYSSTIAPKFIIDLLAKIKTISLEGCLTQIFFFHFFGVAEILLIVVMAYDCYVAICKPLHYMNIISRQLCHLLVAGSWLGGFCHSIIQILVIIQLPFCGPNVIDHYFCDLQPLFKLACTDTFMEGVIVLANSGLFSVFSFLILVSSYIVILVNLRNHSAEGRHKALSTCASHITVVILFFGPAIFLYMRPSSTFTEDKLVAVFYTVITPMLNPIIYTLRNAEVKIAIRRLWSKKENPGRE
How it was run: as §1

OR4C11 (Homo sapiens) = molecular target: T6, OR4C11 (Homo sapiens) (UniProt Q6IEV9)
T6 sequence (whole entry): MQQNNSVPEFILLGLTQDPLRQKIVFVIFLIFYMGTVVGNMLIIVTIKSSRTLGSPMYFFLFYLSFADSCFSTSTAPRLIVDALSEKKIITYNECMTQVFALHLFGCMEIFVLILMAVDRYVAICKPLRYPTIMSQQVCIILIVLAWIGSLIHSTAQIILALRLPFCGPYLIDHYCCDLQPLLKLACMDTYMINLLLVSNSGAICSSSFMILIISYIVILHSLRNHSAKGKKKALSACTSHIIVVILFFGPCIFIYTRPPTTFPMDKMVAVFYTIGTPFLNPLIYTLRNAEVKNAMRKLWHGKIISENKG
How it was run: as §1

OR4C12 (Homo sapiens) = OR4C12 (Homo sapiens) (UniProt Q96R67)
Sequence of OR4C12 (Homo sapiens) (Q96R67 whole entry): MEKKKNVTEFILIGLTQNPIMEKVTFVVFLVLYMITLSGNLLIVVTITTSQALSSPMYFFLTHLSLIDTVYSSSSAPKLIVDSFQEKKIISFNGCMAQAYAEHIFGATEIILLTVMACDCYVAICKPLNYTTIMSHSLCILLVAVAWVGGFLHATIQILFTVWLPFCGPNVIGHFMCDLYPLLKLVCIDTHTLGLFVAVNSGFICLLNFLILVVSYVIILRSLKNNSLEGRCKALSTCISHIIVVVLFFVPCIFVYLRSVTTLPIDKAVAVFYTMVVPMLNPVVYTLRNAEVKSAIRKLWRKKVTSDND
How it was run: as §1

OR4C13 (Homo sapiens) = OR4C13 (Homo sapiens) (UniProt Q8NGP0)
Sequence of OR4C13 (Homo sapiens) (Q8NGP0 whole entry): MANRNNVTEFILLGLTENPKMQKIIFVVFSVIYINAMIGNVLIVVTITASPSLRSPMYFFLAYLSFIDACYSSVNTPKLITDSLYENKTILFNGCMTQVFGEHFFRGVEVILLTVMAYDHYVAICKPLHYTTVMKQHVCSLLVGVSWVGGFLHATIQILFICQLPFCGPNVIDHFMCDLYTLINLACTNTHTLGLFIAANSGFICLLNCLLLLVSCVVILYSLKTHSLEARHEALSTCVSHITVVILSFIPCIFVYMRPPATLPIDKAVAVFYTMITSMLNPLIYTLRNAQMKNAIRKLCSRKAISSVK
How it was run: as §1

OR4C16 (Homo sapiens) = molecular target: T7, OR4C16 (Homo sapiens) (UniProt Q8NGL9)
T7 sequence (whole entry): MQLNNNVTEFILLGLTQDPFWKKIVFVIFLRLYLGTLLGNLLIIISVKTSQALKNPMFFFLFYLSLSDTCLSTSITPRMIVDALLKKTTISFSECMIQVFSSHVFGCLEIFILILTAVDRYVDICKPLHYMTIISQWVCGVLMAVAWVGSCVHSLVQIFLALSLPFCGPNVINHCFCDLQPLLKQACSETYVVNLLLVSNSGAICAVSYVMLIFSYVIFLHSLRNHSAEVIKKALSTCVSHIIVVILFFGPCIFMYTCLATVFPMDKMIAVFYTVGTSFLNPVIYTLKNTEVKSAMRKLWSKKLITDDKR
How it was run: as §1

OR4C3 = test system: OR4C3
Sequence of OR4C3 (as listed by the source): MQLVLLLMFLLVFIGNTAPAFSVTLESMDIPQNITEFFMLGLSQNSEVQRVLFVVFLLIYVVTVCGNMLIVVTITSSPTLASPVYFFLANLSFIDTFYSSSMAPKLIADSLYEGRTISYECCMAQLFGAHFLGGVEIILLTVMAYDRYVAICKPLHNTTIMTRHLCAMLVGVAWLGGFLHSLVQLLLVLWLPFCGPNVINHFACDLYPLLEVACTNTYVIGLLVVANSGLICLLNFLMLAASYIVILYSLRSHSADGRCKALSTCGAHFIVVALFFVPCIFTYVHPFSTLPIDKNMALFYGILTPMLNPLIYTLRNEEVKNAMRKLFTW
How it was run: as §1

OR4C45 (Homo sapiens) [1] = molecular target: OR4C45 (Homo sapiens) (UniProt A6NMZ5)
How it was run: as §1
Target sequence in this assay (A6NMZ5 whole entry): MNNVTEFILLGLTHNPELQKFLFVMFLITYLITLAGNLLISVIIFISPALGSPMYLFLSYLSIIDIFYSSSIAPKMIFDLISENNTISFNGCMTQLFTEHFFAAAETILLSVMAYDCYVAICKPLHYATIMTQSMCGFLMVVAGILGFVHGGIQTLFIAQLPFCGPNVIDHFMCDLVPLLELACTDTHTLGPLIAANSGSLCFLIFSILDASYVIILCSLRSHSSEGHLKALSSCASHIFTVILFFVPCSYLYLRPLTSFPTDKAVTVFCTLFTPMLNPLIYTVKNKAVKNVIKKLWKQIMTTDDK

OR4C46 (Homo sapiens) = OR4C46 (Homo sapiens) (UniProt A6NHA9)
Sequence of OR4C46 (Homo sapiens) (A6NHA9 whole entry): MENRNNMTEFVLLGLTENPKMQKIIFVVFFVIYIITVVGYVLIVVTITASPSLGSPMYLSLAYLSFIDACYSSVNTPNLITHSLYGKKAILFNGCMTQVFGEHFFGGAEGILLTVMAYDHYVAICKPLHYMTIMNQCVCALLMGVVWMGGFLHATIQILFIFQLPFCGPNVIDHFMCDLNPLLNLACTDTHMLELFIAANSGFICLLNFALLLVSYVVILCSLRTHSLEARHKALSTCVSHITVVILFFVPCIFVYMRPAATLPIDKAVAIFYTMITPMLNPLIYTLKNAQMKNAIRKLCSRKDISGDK
How it was run: as §1

OR4C5 (Homo sapiens) = OR4C5 (Homo sapiens) (UniProt Q8NGB2)
Sequence of OR4C5 (Homo sapiens) (Q8NGB2 whole entry): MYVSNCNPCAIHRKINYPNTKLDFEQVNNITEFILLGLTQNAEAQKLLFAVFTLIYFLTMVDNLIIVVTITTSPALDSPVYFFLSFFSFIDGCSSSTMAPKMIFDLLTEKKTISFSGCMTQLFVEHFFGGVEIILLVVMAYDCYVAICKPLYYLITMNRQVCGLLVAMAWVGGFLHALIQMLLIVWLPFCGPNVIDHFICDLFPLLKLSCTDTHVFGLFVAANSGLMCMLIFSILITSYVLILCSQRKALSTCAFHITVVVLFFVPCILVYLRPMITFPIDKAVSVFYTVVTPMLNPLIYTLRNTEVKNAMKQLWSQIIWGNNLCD
How it was run: as §1

OR4C6 (Homo sapiens) = OR4C6 (Homo sapiens) (UniProt Q8NH72)
Sequence of OR4C6 (Homo sapiens) (Q8NH72 whole entry): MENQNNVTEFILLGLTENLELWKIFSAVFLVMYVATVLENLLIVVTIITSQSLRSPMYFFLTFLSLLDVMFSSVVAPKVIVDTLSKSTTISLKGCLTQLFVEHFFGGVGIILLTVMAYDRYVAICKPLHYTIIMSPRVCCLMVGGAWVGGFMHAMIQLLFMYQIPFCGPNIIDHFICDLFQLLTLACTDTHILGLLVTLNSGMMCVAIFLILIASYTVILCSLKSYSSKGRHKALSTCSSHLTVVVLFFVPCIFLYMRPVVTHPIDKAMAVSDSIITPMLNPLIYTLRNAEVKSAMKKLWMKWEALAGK
How it was run: as §1

OR4A8 (Homo sapiens) = OR4A8 (Homo sapiens) (UniProt P0C604)
Sequence of OR4A8 (Homo sapiens) (P0C604 whole entry): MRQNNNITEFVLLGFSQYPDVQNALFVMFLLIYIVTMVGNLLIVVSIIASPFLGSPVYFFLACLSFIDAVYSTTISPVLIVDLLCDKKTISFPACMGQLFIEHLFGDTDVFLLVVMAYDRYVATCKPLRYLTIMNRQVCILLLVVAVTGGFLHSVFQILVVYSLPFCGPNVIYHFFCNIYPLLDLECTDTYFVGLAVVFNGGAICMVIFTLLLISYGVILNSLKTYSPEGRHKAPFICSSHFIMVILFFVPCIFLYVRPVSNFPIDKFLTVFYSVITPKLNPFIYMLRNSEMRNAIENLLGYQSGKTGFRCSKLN
How it was run: as §1

OR4C15 (Homo sapiens) = OR4C15 (Homo sapiens) (UniProt Q8NGM1)
Sequence of OR4C15 (Homo sapiens) (Q8NGM1 whole entry): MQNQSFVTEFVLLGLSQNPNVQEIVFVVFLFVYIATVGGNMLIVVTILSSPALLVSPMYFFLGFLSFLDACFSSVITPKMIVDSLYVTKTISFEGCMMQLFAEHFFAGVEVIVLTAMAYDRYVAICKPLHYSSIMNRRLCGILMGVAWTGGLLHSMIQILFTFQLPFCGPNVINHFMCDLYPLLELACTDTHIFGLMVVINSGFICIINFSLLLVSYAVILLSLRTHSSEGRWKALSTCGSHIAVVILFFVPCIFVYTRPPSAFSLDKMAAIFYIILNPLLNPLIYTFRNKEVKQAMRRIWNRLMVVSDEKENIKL
How it was run: as §1

OR4C3 (Homo sapiens) = OR4C3 (Homo sapiens) (UniProt Q8NH37)
Sequence of OR4C3 (Homo sapiens) (Q8NH37 whole entry): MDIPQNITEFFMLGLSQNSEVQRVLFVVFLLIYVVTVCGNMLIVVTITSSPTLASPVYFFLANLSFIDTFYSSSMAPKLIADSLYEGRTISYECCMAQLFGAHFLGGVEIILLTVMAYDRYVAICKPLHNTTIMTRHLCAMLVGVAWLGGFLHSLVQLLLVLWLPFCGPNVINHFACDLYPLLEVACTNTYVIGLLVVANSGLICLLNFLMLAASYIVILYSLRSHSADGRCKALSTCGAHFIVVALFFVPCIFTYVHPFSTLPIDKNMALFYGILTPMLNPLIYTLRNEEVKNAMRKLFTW
How it was run: as §1

OR4C45 (Homo sapiens) [2] = molecular target: T8, OR4C45 (Homo sapiens) (UniProt A6NMZ5); remark: listed apart in the source
T8 sequence (whole entry): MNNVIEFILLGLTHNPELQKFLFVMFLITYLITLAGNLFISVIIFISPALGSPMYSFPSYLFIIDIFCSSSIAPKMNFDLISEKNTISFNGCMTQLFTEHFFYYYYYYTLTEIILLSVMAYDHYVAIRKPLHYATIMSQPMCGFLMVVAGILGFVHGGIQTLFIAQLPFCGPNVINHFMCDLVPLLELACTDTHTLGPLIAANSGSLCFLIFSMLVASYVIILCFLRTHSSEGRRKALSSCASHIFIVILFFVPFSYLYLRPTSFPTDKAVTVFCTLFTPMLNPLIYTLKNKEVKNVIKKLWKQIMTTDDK
How it was run: as §1

OR3A4P (Homo sapiens) = molecular target: T9, OR3A4P (Homo sapiens) (UniProt P47883)
T9 sequence (whole entry): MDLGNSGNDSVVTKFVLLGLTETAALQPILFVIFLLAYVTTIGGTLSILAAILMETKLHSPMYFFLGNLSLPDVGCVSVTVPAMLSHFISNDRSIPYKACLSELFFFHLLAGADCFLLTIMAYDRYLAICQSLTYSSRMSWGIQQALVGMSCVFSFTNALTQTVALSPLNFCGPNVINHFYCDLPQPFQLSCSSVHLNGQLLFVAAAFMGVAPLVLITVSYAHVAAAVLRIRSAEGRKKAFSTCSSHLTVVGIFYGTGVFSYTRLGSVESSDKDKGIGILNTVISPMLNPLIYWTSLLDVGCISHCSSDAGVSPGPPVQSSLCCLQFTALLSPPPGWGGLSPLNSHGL
How it was run: as §1

Measured: odorant receptor agonist call

CCC1OC(C)=C(O)C1=O (stereo not given)
not listed: OR4A8 (Homo sapiens) | OR4C15 (Homo sapiens) | OR4C3 (Homo sapiens) | OR4C45 (Homo sapiens) [2] | OR3A4P (Homo sapiens)
inactive: all other assays above

CCC1OC(=O)C(O)=C1C (stereo not given)
not listed: OR4A8 (Homo sapiens) | OR4C15 (Homo sapiens) | OR4C3 (Homo sapiens) | OR4C45 (Homo sapiens) [2] | OR3A4P (Homo sapiens)
inactive: all other assays above

CC1CCCCCCCCCCCCC(=O)C1 (stereo not given)
not listed: OR3A3 T48I L132F | OR4C3 | OR4C45 (Homo sapiens) [1] | OR3A4P (Homo sapiens)
inactive: all other assays above

CCCCC(S)C(C)CO (stereo not given)
not listed: OR3A3 T48I L132F | OR4C3 | OR4C45 (Homo sapiens) [1] | OR4A8 (Homo sapiens)
inactive: all other assays above

CC(C)=CCCC(C)=CCO
inactive: OR4C3

CCCC(S)CCOC(C)=O (stereo not given)
not listed: OR4A8 (Homo sapiens) | OR4C15 (Homo sapiens) | OR4C3 (Homo sapiens) | OR4C45 (Homo sapiens) [2] | OR3A4P (Homo sapiens)
inactive: all other assays above

CCCCCC(=O)C(C)C(C)=O (stereo not given)
not listed: OR3A3 T48I L132F | OR4C3 | OR4C45 (Homo sapiens) [1] | OR4A8 (Homo sapiens)
inactive: all other assays above

CCCCCCC=CCCC=O
not listed: OR4C3 | OR4C45 (Homo sapiens) [1] | OR4A8 (Homo sapiens) | OR3A4P (Homo sapiens)
inactive: all other assays above
